Results as given in ChEMBL document CHEMBL1781924, “Inhibitors of the NF-kappaB activation pathway from Cryptocarya rugulosa” (J Nat Prod, 2009).
The source made the active and inactive calls. The calls are words filed in the database; no cut-off is given here.

Legend:
K562 [1] = test: Cytotoxicity against human K562 cells; assay type: functional, cell-based
OCI-Ly3 [2] = test: Induction of IkappaB in human OCI-LY3 cells assessed as fold increase in luciferase reporter gene; assay type: functional, cell-based
OCI-Ly3 [3] = test: Induction of IkappaB in human OCI-LY3 cells assessed as fold increase in luciferase reporter gene at 16 uM; assay type: functional, cell-based
K562 [4] = test: Cytotoxicity against doxorubicin-resistant human K562 cells; assay type: functional, cell-based
KB = test: Cytotoxicity against human KB cells; assay type: functional, cell-based
OCI-Ly3 [5] = test: Induction of IkappaB in human OCI-LY3 cells assessed as fold increase in luciferase reporter gene after 10 hrs; assay type: functional, cell-based; conditions: TDE = time-dependent effect
[6] = target: T1, Inhibitor of nuclear factor kappa-B kinase subunit beta (Homo sapiens) (UniProt O14920); test: Inhibition of IKK-beta in human OCI-LY3 cells assessed as decrease in renilla values at 2.5 to 5 ug/ml after 10 hrs by IkB-photinus/Renilla assay; assay type: cell-based; conditions: 5 to 10 ug/ml, in the assay text read “at 5 to 10 ug/ml” for “at 2.5 to 5 ug/ml”
T1 sequence (whole entry): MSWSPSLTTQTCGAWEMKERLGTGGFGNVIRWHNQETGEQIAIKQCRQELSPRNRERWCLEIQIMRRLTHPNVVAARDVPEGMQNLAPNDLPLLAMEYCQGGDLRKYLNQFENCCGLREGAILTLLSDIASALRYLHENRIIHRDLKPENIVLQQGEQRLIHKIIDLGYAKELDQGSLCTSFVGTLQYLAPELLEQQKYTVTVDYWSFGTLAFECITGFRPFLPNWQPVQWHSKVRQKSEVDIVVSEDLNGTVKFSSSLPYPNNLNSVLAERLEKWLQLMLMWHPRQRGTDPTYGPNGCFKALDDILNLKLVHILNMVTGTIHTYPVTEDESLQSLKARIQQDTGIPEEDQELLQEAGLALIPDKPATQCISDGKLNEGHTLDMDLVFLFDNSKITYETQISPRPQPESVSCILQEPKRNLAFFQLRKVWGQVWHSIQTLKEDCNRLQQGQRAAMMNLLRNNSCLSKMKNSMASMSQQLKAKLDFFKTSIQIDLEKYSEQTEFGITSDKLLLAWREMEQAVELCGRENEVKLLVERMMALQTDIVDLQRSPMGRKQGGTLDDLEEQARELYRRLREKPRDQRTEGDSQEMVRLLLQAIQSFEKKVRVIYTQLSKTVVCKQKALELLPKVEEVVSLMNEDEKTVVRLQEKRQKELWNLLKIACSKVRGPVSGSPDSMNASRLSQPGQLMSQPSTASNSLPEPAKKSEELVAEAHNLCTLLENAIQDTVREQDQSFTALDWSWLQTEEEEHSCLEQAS
How it was run: (§1)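 OCI-Ly3, OCI-Ly10 and OCI-Ly19 cells stably coexpressing an IκB-Photinus fusion reporter and unmodified Renilla luciferase, in phenol red-free IMDM with 20% heparinized human plasma. Cells were exposed to compound at 37 °C, 5% CO2 for 2.5, 5 or 10 h, then pelleted, lysed and given dual luciferase substrates. Photinus/Renilla ratio and Renilla alone were normalized to the untreated control mean.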

[7] = target: T1, Inhibitor of nuclear factor kappa-B kinase subunit beta (Homo sapiens); test: Inhibition of IKK-beta in human OCI-LY19 cells assessed as decrease in renilla values at 10 ug/ml after 2.5 to 10 hrs by IkB-photinus/Renilla assay; assay type: cell-based; how it was run: as §1
[8] = target: T1, Inhibitor of nuclear factor kappa-B kinase subunit beta (Homo sapiens); test: Inhibition of IKK-beta in human OCI-LY19 cells assessed as decrease in renilla values at 10 ug/ml after 10 hrs by IkB-photinus/Renilla assay; assay type: cell-based; how it was run: as §1
OCI-Ly3 [9] = test: Induction of IkappaB in human OCI-LY3 cells assessed as fold increase in luciferase reporter gene at 11 uM; assay type: functional, cell-based
[10] = target: T1, Inhibitor of nuclear factor kappa-B kinase subunit beta (Homo sapiens); test: Inhibition of IKK-beta in human OCI-LY10 cells assessed as decrease in renilla values at 2.5 to 10 ug/ml after 10 hrs by IkB-photinus/Renilla assay; assay type: cell-based; how it was run: as §1

Row | inhibition [6] | inhibition [7] | inhibition [8] | inhibition [10] | Compound | IC50 (K562 [1]) [µM] | Activity (OCI-Ly3 [2]) | Activity (OCI-Ly3 [3]) | IC50 (K562 [4]) [µM] | IC50 (KB) [µM] | Activity (OCI-Ly3 [5]) | Activity (OCI-Ly3 [9])
1 | – | – | – | – | O=C1C[C@@H]2/C(=C(O)\C=C\c3ccccc3)C(=O)C=C[C@@H]2O1 [CRYPTOCARYONE] | 1.8 | Dose-dependent effect | Active | 1.8 | 1.8 | tde | –
2 | Active | Active | inactive | Active | O=C(/C=C/C[C@@H]1CC=CC(=O)O1)CCc1ccccc1 | – | Dose-dependent effect | – | – | – | tde | Active
